From publication PMC9473745 (Cell chemical biology, 2021) come the findings set out here.

Assay [1] has as its target T1, USP28 catalytic domain (Homo sapiens, UniProt Q96RU2).
T1 sequence (Q96RU2 149-703): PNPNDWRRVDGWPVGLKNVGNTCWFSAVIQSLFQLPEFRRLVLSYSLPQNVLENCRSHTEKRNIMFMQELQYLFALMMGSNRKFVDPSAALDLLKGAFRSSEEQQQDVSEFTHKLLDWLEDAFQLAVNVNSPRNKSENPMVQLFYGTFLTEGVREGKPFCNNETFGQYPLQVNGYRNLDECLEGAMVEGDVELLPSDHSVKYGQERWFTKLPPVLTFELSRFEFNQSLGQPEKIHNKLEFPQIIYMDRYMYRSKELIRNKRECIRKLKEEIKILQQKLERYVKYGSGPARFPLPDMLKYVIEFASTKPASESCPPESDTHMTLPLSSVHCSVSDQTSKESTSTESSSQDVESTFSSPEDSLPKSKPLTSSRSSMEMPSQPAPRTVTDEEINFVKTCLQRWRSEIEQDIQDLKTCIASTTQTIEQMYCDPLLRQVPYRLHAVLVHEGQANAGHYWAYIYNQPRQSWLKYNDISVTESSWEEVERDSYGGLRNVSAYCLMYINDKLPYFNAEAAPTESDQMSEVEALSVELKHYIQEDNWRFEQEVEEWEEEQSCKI
Briefly: Ubiquitin rhodamine 110 kinetic assay, USP28. The assay is classed as biochemical. The settings on record: for potency relative to AZ1: USP28 IC50 compared with AZ1.

For assay [2], the system named is native USP25 in HEK293T lysates. Briefly: Quantitative activity-based protein profiling. The assay is classed as binding, human. The settings on record: HEK293T lysate, 250 μM compound, Ub-PA/Ub-VME probes. The gist of the method: (§1)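 HEK293T cells were lysed in NP-40/glycerol/TCEP buffer with protease and phosphatase inhibitors, and lysate was diluted to 10 mg/mL. Lysate was incubated with 250 μM test compound or DMSO for 30 min at room temperature, with a selective USP7 inhibitor as positive control. Biotin-Ub-PA and biotin-Ub-VME (1 μM each) were added for 15 min. Labelled proteins were captured on streptavidin, trypsin-digested on bead and TMT-labelled. Quantified by multidimensional LC-MS using reporter-ion protein-level values.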

In assay [3] the test system is USP28 in HEK293T lysates. Briefly: Quantitative activity-based protein profiling. The assay is classed as binding, human. The settings on record: HEK293T lysate, 250 μM compound, Ub-PA/Ub-VME probes. The gist of the method: as §1
In assay [4] the test system is other DUBs detected in cell lysate. Briefly: Quantitative activity-based protein profiling. The assay is classed as binding, human. The settings on record: HEK293T lysate, 250 μM compound, Ub-PA/Ub-VME probes. The gist of the method: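 Aliquots were treated with 250 μM compound or DMSO for 30 min at RT, then processed to peptides. Peptides were TFA-acidified, C18-desalted, and TMT-labeled for 1 h at RT. Peptides were mapped to unique genes, and reporter ions were aggregated into protein-level values.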

Assay [5] relates to USP28 in HEK293T cellular lysate. Briefly: Competitive ABPP with western blot readout for USP28. The class given is binding, human. The settings on record: 1 hour pre-treatment, dose-response. The gist of the method: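 Lysate was pre-incubated with compound or DMSO for 1 h at RT. It was then labeled with 1:1 Ub-PA/Ub-VME (2 μM final) for 30 min at RT with shaking. Samples were denatured at 95°C, run on SDS-PAGE, and immunoblotted with anti-USP28 rabbit monoclonal.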

The target of assay [6] is USP7 catalytic domain (Homo sapiens, UniProt Q93009). Briefly: Ubiquitin rhodamine 110 kinetic assay, USP7 catalytic domain. The assay is classed as biochemical. The gist of the method: (§2)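 Human DUB constructs, each N-terminally 6xHis-tagged and expressed in E. coli BL21(DE3): USP7 full length (AA 1–1102), USP7 catalytic domain (AA 208–560), USP8 catalytic domain (AA 743–1110) and USP30 catalytic domain (AA 65–517). Ub-Rho110 was then added and fluorescence (ex 485/em 535 nm) read each minute over 30 min. Initial rates were normalized to no-compound wells and fitted (variable slope) for IC50; each run at least twice, SEM.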
Chain of USP7 catalytic domain (Q93009 208-560): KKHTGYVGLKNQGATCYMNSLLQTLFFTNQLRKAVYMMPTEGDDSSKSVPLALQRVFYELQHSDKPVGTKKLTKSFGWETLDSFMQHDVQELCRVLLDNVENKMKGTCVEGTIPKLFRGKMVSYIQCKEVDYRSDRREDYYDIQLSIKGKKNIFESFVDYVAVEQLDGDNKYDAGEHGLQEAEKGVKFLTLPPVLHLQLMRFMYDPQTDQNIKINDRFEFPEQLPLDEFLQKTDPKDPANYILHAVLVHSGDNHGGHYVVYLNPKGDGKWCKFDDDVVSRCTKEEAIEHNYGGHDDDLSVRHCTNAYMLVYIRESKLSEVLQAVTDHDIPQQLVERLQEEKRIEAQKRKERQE

Assay [7] concerns full-length USP7. Briefly: Kinetic Ub-Rho assay, full-length USP7. The class given is biochemical, human. The settings on record: dose-response. The gist of the method: as §2
Assay [8] has as its system USP7. Briefly: Ub-Rho endpoint screen of spiro indolinone expansion set, USP7. The assay is classed as biochemical, human. The settings on record: 8-point dose-response in triplicate. The gist of the method:
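Enzyme and acoustically dispensed test compound were incubated 1 h; DMSO-only wells served as neutral control. Ub-Rho110 was then added and the reaction run 10 min at room temperature without a quench. Fluorescence was read at ex 485/em 535 nm.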

Assay [9] has as its system USP8. Briefly: Ub-Rho endpoint screen of spiro indolinone expansion set, USP8. The class given is biochemical, human. The settings on record: 8-point dose-response in triplicate. The gist of the method:
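Enzyme and test compound were incubated 10 min; DMSO wells served as control. Ub-Rho110 was then added and the reaction run 30 min–3 h at room temperature depending on DUB. Stopped with assay buffer plus 0.2% TFA and read at ex 485/em 535 nm.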

The target of assay [10] is T2, USP30 catalytic domain (Homo sapiens, UniProt Q70CQ3).
T2 sequence (Q70CQ3 65-517): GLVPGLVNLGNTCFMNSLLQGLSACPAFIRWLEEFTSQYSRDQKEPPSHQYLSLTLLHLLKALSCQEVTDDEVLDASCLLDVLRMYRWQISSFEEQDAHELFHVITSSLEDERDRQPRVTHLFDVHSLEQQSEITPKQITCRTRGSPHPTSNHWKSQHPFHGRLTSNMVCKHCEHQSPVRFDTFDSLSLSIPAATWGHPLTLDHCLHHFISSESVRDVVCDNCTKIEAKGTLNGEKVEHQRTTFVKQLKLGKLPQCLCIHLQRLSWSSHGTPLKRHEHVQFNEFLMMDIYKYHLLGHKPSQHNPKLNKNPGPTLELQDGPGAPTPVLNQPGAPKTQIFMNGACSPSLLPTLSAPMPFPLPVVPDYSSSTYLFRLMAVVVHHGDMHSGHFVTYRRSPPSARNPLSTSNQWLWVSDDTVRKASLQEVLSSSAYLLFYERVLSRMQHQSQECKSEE
Briefly: Ubiquitin rhodamine 110 kinetic assay, USP30. The assay is classed as biochemical. The gist of the method: as §2

The target in assay [11] is T3, USP8 catalytic domain (Homo sapiens, UniProt P40818).
T3 sequence (P40818 743-1110): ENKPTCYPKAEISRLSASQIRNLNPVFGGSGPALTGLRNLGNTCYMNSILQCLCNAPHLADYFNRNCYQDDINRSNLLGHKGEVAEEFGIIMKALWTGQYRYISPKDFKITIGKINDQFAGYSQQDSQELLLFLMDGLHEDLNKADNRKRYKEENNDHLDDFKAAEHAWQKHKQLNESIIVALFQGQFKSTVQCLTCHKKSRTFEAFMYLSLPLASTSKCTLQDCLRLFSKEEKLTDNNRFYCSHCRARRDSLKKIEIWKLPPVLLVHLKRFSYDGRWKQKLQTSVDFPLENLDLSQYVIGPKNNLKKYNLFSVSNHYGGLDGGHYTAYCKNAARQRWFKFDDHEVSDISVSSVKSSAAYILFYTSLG
Briefly: Ubiquitin rhodamine 110 kinetic assay, USP8. The assay is classed as biochemical. The settings on record: kinetic Ub-Rho assay. The gist of the method: as §2

Assay [12] has as its target USP10 catalytic domain (Homo sapiens, UniProt Q14694). Briefly: Ubiquitin rhodamine 110 kinetic assay, USP10. The assay is classed as biochemical. The settings on record: read-out: IC50 ± SEM, kinetic Ub-Rho assay, 12-point dose-response, mean ± SEM (n). The gist of the method:
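Enzyme was the human USP10 catalytic domain (aa 376–798), N-6xHis, E. coli-expressed, purified by Ni-NTA and Superdex 200. Fluorescence (ex 485/em 535 nm) was read every minute for 30 min. Initial rates were normalized to no-compound control and fitted with a variable-slope model; runs ≥2, SEM.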

The subject of assay [13] is USP8. Briefly: Ubiquitin-AMC kinetic assay, USP8. The class given is biochemical, human. The settings on record: dose-response. The gist of the method: (§3)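 Same kinetic protocol as the Ub-Rho110 assay, with Ub-AMC as substrate. His-tagged catalytic domains were used: USP8 (AA 743–1110) and USP10 (AA 376–798). Read at ex 345/em 445 nm each minute over 30 min. IC50 came from initial rates normalized to no-compound wells and was compared with the Ub-Rho110 value.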

The test system of assay [14] is USP10. Briefly: Ubiquitin-AMC kinetic assay, USP10. The class given is biochemical, human. The settings on record: dose-response. The gist of the method:
as §3

The mark [15] stands for this setting: IC50 ± SEM, USP28, catalytic domain of the human protein, kinetic Ub-Rho assay, mean ± SEM (n).

Entries after “also recorded” stand apart in the source; their conditions may differ. Like-named read-outs stand apart in the source and are kept apart here.

Chain of USP10 catalytic domain (Q14694 376-798): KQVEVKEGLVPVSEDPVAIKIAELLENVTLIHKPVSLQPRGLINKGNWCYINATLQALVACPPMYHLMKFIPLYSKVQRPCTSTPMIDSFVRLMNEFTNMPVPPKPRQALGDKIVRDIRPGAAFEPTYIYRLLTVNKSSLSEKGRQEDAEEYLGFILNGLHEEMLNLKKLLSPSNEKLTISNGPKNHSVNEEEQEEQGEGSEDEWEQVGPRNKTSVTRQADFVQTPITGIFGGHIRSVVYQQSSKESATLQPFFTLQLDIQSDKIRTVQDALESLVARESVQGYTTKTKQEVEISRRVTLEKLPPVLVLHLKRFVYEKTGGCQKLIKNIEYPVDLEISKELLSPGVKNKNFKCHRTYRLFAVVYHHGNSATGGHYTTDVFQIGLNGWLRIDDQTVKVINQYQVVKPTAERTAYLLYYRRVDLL

For `Cc1ccc(S(=O)(=O)N(C)C)cc1NC(=O)Cc1ccc(Cl)c(Cl)c1` [AV-9606–129, 2-(3,4-dichlorophenyl)-N-(5-(N,N-dimethylsulfamoyl)-2-methylphenyl)acetamide], in assay [1] (setting [15]), the IC50 (as a rule, the concentration that inhibits the measured activity by half) is 402 ± 197 nM.
As for `OCCNCc1cc(Br)ccc1OCc1ccc(F)c(C(F)(F)F)c1` [AZ1], in assay [2], the “blockage of probe labeling of USP25” value is given as “strongly blocked labeling of USP25”. Also, the “blockage of probe labeling of USP28” value in [3] is recorded as “little impact on USP28”. In assay [4], the “activity toward other DUBs detected” value is listed as “did not exhibit activity toward any other DUBs”.
`CCCc1nc2sc3c(NCCc4ccc(OC)c(OC)c4)ncnc3c2c2c1CCC2` [bin-01–07-07, N-(3,4-dimethoxyphenethyl)-4-propyl-2,3-dihydro-1H-cyclopenta[4’,5’]pyrido[3’,2’:4,5]thieno[3,2-d]pyrimidin-7-amine]: the IC50 in [1] (IC50, USP28) is at most 100 nM; in [1] (setting [15]), 46 ± 17 nM. Also, the “potency relative to AZ1” value in assay [1] is recorded as “approximately 10 fold”. The “blockage of probe labeling of USP28” value in assay [3] is “strong inhibition of USP28”. In assay [5], the “blockage of USP28 labeling by covalent probe (western blot)” value (“blockage of USP28 labeling” for short) was “good dose-dependent inhibition and prevention of probe labeling”.
Compound `O=c1ccc(-c2noc(Cc3ccc(Cl)c(Cl)c3)n2)c[nH]1` [AV-9606–180, 5-(5-(3,4-dichlorobenzyl)-1,2,4-oxadiazol-3-yl)pyridin-2(1H)-one] showed an IC50 in assay [1] (IC50, USP28) of at most 100 nM. In assay [1], the “potency relative to AZ1” value is on record as “approximately 10 fold”. Further, in assay [3], the “blockage of probe labeling of USP28” value is reported as “strong inhibition of USP28”. Also, the “blockage of USP28 labeling” value in [5] is “good dose-dependent inhibition and prevention of probe labeling”.
Consider `CC(C)c1[nH]nc2c1C1(C(=O)Nc3ccccc31)C(C#N)=C(N)O2` (centres unmarked) [AV-9606–41, 6’-amino-3’-isopropyl-2-oxo-2’H-spiro[indoline-3,4’-pyrano[2,3-c]pyrazole]-5’-carbonitrile], for which, in assay [6], the IC50 amounted to 3830 ± 1600 nM. The “inhibition of full-length USP7” value in assay [7] is “no inhibition of full-length protein; also recorded: no activity against a full-length protein”. For the same compound, the “activity against USP7 in expansion set screen” value in [8] is “active against USP7”. In [9], the “activity against USP8 in expansion set screen” value is “inactive against USP8”.
Take `CC(C)NS(=O)(=O)c1cccc2c(NC(=O)[C@H](Cc3ccccc3)NC(=O)c3ccccc3)cccc12` [AV-11324–5, (S)-N-(1-((5-(N-isopropylsulfamoyl)naphthalen-1-yl)amino)-1-oxo-3-phenylpropan-2-yl)benzamide]: in [10], the IC50 is 275 ± 70 nM.
`O=C1c2ccccc2NC2(C(=O)Nc3ccc(Br)cc32)N1c1ccccc1` (centres unmarked) [AV-9606–99, 5-bromo-3’-phenyl-1’H-spiro[indoline-3,2’-quinazoline]-2,4’(3’H)-dione] returned an IC50 in assay [1] (setting [15]) of 4330 ± 1080 nM.
Regarding `Cc1nn(-c2ccccc2)c2c1C1(C(=O)Nc3ccccc31)N1C(=N2)Sc2ccccc21` (centres unmarked) [AV-9606–27, 3-methyl-1-phenyl-1H-spiro[benzo[4,5]thiazolo[3,2-a]pyrazolo[3,4-d]pyrimidine-4,3’-indolin]-2’-one], the IC50 in assay [6] (read-out: IC50 ± SEM, USP7, kinetic Ub-Rho assay, 12-point dose-response, mean ± SEM (n)) was found to be 4680 ± 1050 nM.
For the compound `COc1ccc(C(=O)COC(=O)c2ccccc2NS(=O)(=O)c2ccc(O)c([N+](=O)[O-])c2)cc1` [Compound Z56965384], in assay [11], the “inhibition of off-target DUB USP8” value was “confirmed inhibition”. Moreover, the IC50 in assay [12] is 26600 ± 4690 nM. Also, the “increase in IC50 value with Ubiquitin-AMC versus Ub-Rho” value in assay [13] and in assay [14] was 3–10 fold in each case.
Compound `O=c1ccc(-c2noc(Cc3cccc(Cl)c3)n2)c[nH]1` [AV-11324–75, 5-(5-(3-chlorobenzyl)-1,2,4-oxadiazol-3-yl)pyridin-2(1H)-one] came in with a half-inhibitory concentration (IC50) in [1] (setting [15]) of 176 ± 73 nM. Moreover, the “blockage of USP28 labeling” value in assay [5] is “good dose-dependent inhibition and prevention of probe labeling”.
